Calls of active or inactive are those of the source. Non-standard residues stand in square brackets, D forms with d. Residues, ends and D or L forms follow the SMILES beside them. NMeTrp(4-OMe) = CN[C@@H](Cc1c[nH]c2cccc(OC)c12)C(=O)O; NMeM = CN[C@@H](CCSC)C(=O)O
Assays:
[1] = system: AGS; assay: Cytotoxicity against human AGS cells assessed as reduction in cell viability after 48 hrs by MTT assay; assay type: functional, cell-based
Method in brief: (§1)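 MTT read-out. Cells seeded at (2-3) × 10^3/well, incubated 12 h, then exposed to 3.125–100 μM for 48 h, with MTT added for the final 4 h. Absorbance read at 540 nm. Viability is normalized to DMSO-treated cells. IC50 computed by statistical software. Means ± SEM, n = 3. AGS cells were grown in RPMI, Caco2 and HCT116 in DMEM, all with 10% FBS, at 37 °C and 5% CO2.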

[2] = system: Caco-2; assay: Cytotoxicity against human Caco-2 cells assessed as reduction in cell viability after 48 hrs by MTT assay; assay type: functional, cell-based; method in brief: as §1
[3] = system: HCT-116; assay: Cytotoxicity against human HCT-116 cells assessed as reduction in cell viability after 48 hrs by MTT assay; assay type: functional, cell-based; method in brief: as §1
[4] = system: Caco-2; assay: Induction of apoptosis in human Caco-2 cells at 13 to 16 uM after 6 hrs by annexin V-FITC/propidium iodide staining based flow cytometric analysis; assay type: functional, cell-based; conditions: dose microM 13-16, time 6.0 hrs
[5] = system: HCT-116; assay: Induction of apoptosis in human HCT-116 cells at 21 to 26 uM after 6 hrs by annexin V-FITC/propidium iodide staining based flow cytometric analysis; assay type: functional, cell-based; conditions: dose microM 21-26, time 6.0 hrs
[6] = system: Caco-2; assay: Inhibition of cell migration in human Caco-2 cells after 6 hrs by K1-Fluo RT fluorescence confocal microscope based transwell assay; assay type: functional; conditions: dose microM 0.15-1.3, time 6.0 hrs
Method in brief: (§2)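 Migration through uncoated Boyden chambers. (2.0-2.5) × 10^5 Caco2 cells seeded in medium with 0.2% BSA. The lower chamber holds 0.2% BSA medium plus 10 μg/mL fibronectin as chemoattractant. Treated at 0.15, 0.65 or 1.3 μM for 6 h at 37 °C. Migrated cells fixed, Diff-Quick stained and counted in five random fields by confocal microscopy. Expressed relative to DMSO control; triplicate.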

[7] = system: Caco-2; assay: Inhibition of cell migration in human Caco-2 cells at 1.3 uM after 6 hrs by K1-Fluo RT fluorescence confocal microscope based transwell assay relative to control; assay type: functional; method in brief: as §2
[8] = system: Caco-2; assay: Inhibition of cell migration in human Caco-2 cells after 24 hrs by fluorescence microscope based Boyden-Chamber cell migration assay; assay type: functional; conditions: dose microM 0.15-1.3, time 24.0 hrs
Method in brief: (§3)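 Boyden chambers coated with 1% gelatin. Caco2 seeded at 2.5 × 10^6 cells/mL in 0.2% BSA medium; the lower chamber has 0.2% BSA medium with 10 μg/mL fibronectin. Exposed to 0.15, 0.65 or 1.3 μM for 24 h at 37 °C. Invaded cells fixed, Diff-Quick stained and counted in five random fields by fluorescence microscopy. Expressed relative to DMSO control; three replicates.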

[9] = system: Caco-2; assay: Inhibition of cell migration in human Caco-2 cells at 1.3 uM after 24 hrs by fluorescence microscope based Boyden-Chamber cell migration assay relative to control; assay type: functional; method in brief: as §3
[10] = system: Caco-2; assay: Inhibition of epithelial-mesenchymal transition in human Caco-2 cells assessed as increase in E-cadherin mRNA expression after 24 hrs by qRT-PCR analysis; assay type: functional, cell-based; conditions: dose microM 0.65-1.3, time 24.0 hrs
Method in brief: (§4)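 Caco2 treated 24 h at 0.65 or 1.3 μM. Total RNA isolated, and 1 μg reverse-transcribed. Quantified by SYBR green real-time PCR. Fold change derived from cycle-threshold values, normalized to GAPDH, and compared with DMSO-treated cells. Means ± SEM, n = 3.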

[11] = system: Caco-2; assay: Inhibition of epithelial-mesenchymal transition in human Caco-2 cells assessed as decrease in N-cadherin mRNA expression after 24 hrs by qRT-PCR analysis; assay type: functional, cell-based; conditions: dose microM 0.65-1.3, time 24.0 hrs; method in brief: as §4
[12] = system: Caco-2; assay: Inhibition of epithelial-mesenchymal transition in human Caco-2 cells assessed as decrease in vimentin mRNA expression after 24 hrs by qRT-PCR analysis; assay type: functional, cell-based; conditions: dose microM 0.65-1.3, time 24.0 hrs; method in brief: as §4
[13] = system: Caco-2; assay: Inhibition of epithelial-mesenchymal transition in human Caco-2 cells assessed as decrease in Snail mRNA expression at 0.65 to 1.3 uM after 24 hrs by qRT-PCR analysis; assay type: functional, cell-based; conditions: dose microM 0.65-1.3, time 24.0 hrs; method in brief: as §4
[14] = system: Caco-2; assay: Inhibition of epithelial-mesenchymal transition in human Caco-2 cells assessed as decrease in Slug mRNA expression at 0.65 to 1.3 uM after 24 hrs by qRT-PCR analysis; assay type: functional, cell-based; conditions: dose microM 0.65-1.3, time 24.0 hrs; method in brief: as §4
[15] = system: Caco-2; assay: Inhibition of epithelial-mesenchymal transition in human Caco-2 cells assessed as decrease in Twist mRNA expression at 0.65 to 1.3 uM after 24 hrs by qRT-PCR analysis; assay type: functional, cell-based; conditions: dose microM 0.65-1.3, time 24.0 hrs; method in brief: as §4
[16] = system: Caco-2; assay: Inhibition of epithelial-mesenchymal transition in human Caco-2 cells assessed as decrease in ZEB1 mRNA expression at 0.65 to 1.3 uM after 24 hrs by qRT-PCR analysis; assay type: functional, cell-based; conditions: dose microM 0.65-1.3, time 24.0 hrs; method in brief: as §4
[17] = system: Caco-2; assay: Inhibition of epithelial-mesenchymal transition in human Caco-2 cells assessed as decrease in ZEB2 mRNA expression at 0.65 to 1.3 uM after 24 hrs by qRT-PCR analysis; assay type: functional, cell-based; conditions: dose microM 0.65-1.3, time 24.0 hrs; method in brief: as §4
[18] = system: Caco-2; assay: Inhibition of epithelial-mesenchymal transition in human Caco-2 cells assessed as increase in E-cadherin protein expression at 0.65 to 1.3 uM after 24 hrs by Western blot analysis; assay type: functional, cell-based; conditions: dose microM 0.65-1.3, time 24.0 hrs
Method in brief: (§5)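 2 × 10^5 Caco2 cells per well treated 24 h at nontoxic concentrations. Lysates separated by SDS-PAGE and probed with primary antibodies, then HRP-conjugated secondaries. Luminescence band densities normalized to α-tubulin and compared with DMSO-treated cells. Means ± SEM, n = 3.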

[19] = system: Caco-2; assay: Inhibition of epithelial-mesenchymal transition in human Caco-2 cells assessed as decrease in N-cadherin protein expression at 0.65 to 1.3 uM after 24 hrs by Western blot analysis; assay type: functional, cell-based; conditions: dose microM 0.65-1.3, time 24.0 hrs; method in brief: as §5
[20] = system: Caco-2; assay: Inhibition of epithelial-mesenchymal transition in human Caco-2 cells assessed as decrease in Snail protein expression at 0.65 to 1.3 uM after 24 hrs by Western blot analysis; assay type: functional, cell-based; conditions: dose microM 0.65-1.3, time 24.0 hrs; method in brief: as §5
[21] = system: Caco-2; assay: Inhibition of epithelial-mesenchymal transition in human Caco-2 cells assessed as decrease in Twist protein expression at 0.65 to 1.3 uM after 24 hrs by Western blot analysis; assay type: functional, cell-based; conditions: dose microM 0.65-1.3, time 24.0 hrs; method in brief: as §5
[22] = system: Caco-2; assay: Inhibition of cell motility in human Caco-2 cells assessed as reduction in CAPN1 mRNA expression at 0.65 to 1.3 uM by RT2 Profiler PCR Array; assay type: functional, cell-based; conditions: dose microM 0.65-1.3
[23] = system: Caco-2; assay: Inhibition of cell motility in human Caco-2 cells assessed as reduction in RAC2 mRNA expression at 0.65 to 1.3 uM by RT2 Profiler PCR Array; assay type: functional, cell-based; conditions: dose microM 0.65-1.3

`CC[C@H](C)[C@@H]1NC(=O)[C@H]([C@@H](C)O)NC(=O)[C@H](Cc2c[nH]c3cccc(OC)c23)N(C)C(=O)[C@H](CCSC)N(C)C1=O` (cyclo(I[NMeM][NMeTrp(4-OMe)]T)) was tested, and the Activity [1] was “Dose-dependent effect”, the IC50 [1] was 18 µM and the Activity [2] was “Dose-dependent effect”. The IC50 ([2]; Caco-2, 48 h) was 13 µM, the Activity [3] was “Dose-dependent effect” and the IC50 ([3]; HCT-116, 48 h) was 21 µM. The Activity [4] was “Active”, the Activity [5] was “Active” and the inhibition [6] was “Dose-dependent effect”. For the same molecule, the inhibition at 1.3 µM [7] was 50%, the inhibition [8] was “Dose-dependent effect” and the inhibition at 1.3 µM [9] was 45%. For the same molecule, the inhibition [10] was “Dose-dependent effect”, the inhibition [11] was “Dose-dependent effect” and the inhibition [12] was “Dose-dependent effect”. The inhibition [13] was “Active”, the inhibition [14] was “Active” and the inhibition [15] was “Active”. For the same molecule, the inhibition [16] was “Active”, the inhibition [17] was “Active” and the inhibition [18] was “Active”. For the same molecule, the inhibition [19] was “Active”, the inhibition [20] was “Active” and the inhibition [21] was “Active”. For the same molecule, the inhibition [22] was “Active” and the inhibition [23] was “Active”.
